# Assay outcomes from PubChem BioAssay.
# AF4-AF9 inh: inhibitors of AF4 peptide binding to AF9, primary screen, biochemical, AlphaScreen, biotin-AF4 peptide, FLAG-AF9, single point; inhibition, % at 10 µM; Protein AF-9 (Homo sapiens), P42568; 350,000 compounds, 0.47% hits;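 active means every replicate reaching a set inhibition limit, whatever the replicate mean, cut at about 25% in these data; inconclusive means mean inhibition reaches that limit but some replicates miss it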;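 further: 0% = plate neutral control median and 100% = total signal loss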
# Target sequence (P42568 whole entry, looked up): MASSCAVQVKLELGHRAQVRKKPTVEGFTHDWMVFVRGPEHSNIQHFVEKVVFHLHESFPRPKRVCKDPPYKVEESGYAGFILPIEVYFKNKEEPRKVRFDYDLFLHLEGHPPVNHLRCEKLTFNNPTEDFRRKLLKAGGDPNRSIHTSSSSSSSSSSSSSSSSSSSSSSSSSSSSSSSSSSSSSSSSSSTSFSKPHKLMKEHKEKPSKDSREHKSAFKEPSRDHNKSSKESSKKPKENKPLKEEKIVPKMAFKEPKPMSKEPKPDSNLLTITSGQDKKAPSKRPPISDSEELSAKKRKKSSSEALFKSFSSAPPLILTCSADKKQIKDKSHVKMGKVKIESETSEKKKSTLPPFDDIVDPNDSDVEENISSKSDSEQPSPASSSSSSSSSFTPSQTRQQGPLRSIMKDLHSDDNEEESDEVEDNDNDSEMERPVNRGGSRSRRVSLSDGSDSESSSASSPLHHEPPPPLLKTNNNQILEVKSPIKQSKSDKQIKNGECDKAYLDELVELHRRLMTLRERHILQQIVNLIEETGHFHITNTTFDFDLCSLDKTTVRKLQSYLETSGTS
# Xi reactivation: activators of inactive X chromosome reactivation, primary screen, imaging, XiGFP fibroblasts, GFP high-content imaging, set 2; XiGFP mouse fibroblasts, % GFP-positive cells imaging, 3 d; cells co-treated with 5-aza-dC sensitizer; scaled so ellipticine positive control = 100%; activation, % at 7.58 µM; 360,000 compounds, 0.055% hits;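 active means mean normalized replicate activation at least 10% and every replicate at or above 10%; inconclusive means only one of the two criteria met; inactive means mean below 10% and not all replicates reach 10%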;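 further: 0% = median of on-plate neutral control wells and 100% = ellipticine 6 µM median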
#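 Material: SV40-immortalized XiGFP fibroblast cells, line 68-5-11 | Buffer or medium: DMEM containing 5-aza-dC | Dosing: One concentration, pinned | Times: 3 d treatment, 15 min room-temperature fixation | Controls: Ellipticine 6 µM positive control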
# EWS-Fli inh: EWS/Fli-driven NR0B1 reporter inhibitors, primary screen, A673 cells, NR0B1 luciferase, luminescence, MLPCN library | 350,000 compounds, 0.67% hits | viability-normalised | inhibition, % at 12.6 µM;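 active means mean inhibition of at least 50% after viability correction, with every replicate also passing that limit; inconclusive means mean reaches 50% but only one of two replicates passes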;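 further: firefly luciferase signal divided by Alamar Blue viability fluorescence both relative to DMSO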
# PAX8 reporter: inhibitors of PAX8-driven TPO luciferase reporter, primary screen, RMG-I cells, single concentration. SteadyGlo, 24 h. AID 652154, 2013. inhibition, % at 12.6 µM. 360,000 compounds, 1.2% hits;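 active means mean replicate inhibition at least 60% with every replicate also reaching 60%; inconclusive means only one of the two criteria is met; inactive means mean below 60% and not all replicates reaching 60%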;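 further: luciferase light reporting Pax8 driven TPO promoter activity; plate controls were median of neutral control wells for no effect and mitoxantrone controls for full effect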
# PGC1a acetyl inh: inhibitors of PGC1a acetylation signal, primary screen, cell-based, U2OS, AlphaScreen, inhibitor mode; inhibition, % at 15.6 µM; 350,000 compounds, 0.17% hits; AlphaScreen anti-acetyl-lysine; with virally co-expressed GCN5 acetyltransferase; AID 651687, 2012;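 active means every replicate shows inhibition of at least 40%; inconclusive means mean inhibition at least 40% but some replicate below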;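 further: 0% = neutral control wells and 100% = positive control wells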
# GSIS activator: GLuc luminescence reporter in INS-1E cells, primary screen for activators of glucose-dependent secretion of insulin | INS-1E GLuc reporter insulin secretion, 2-3 h | activation, % at 16.6 µM | 370,000 compounds, 0.61% hits | AID 743287, 2014;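 active means lowest replicate activation of at least 40%, so every replicate reaches that level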;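 further: 0% = median of neutral control wells and 100% = median of IBMX positive control wells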
# * = called active by the depositor; ? = inconclusive; . = not tested or not shown. Sampled rows, rich in hits. Any-hit rate of the full collection: about 2.1%.
SMILES,AF4-AF9 inh,Xi reactivation,EWS-Fli inh,PAX8 reporter,PGC1a acetyl inh,GSIS activator
COc1ccc(S(=O)(=O)Nc2ccc3c(c2)C(=O)N([C@H](C)CO)C[C@@H](C)[C@H](CN(C)S(=O)(=O)c2ccc(F)cc2)OCCCC[C@H](C)O3)cc1,0,0,13,79*,-21,-9
CCOc1cc(/C=C2\COc3ccccc3C2=O)cc(Br)c1OCC(=O)N(C)C,6,0,63*,10,.,-2
C[C@H](CO)N1C[C@H](C)[C@H](CN(C)C(=O)NC2CCCCC2)Oc2ncc(/C=C/c3ccccc3)cc2C1=O,4,-1,1,-1,2,-34
Cc1ccc(-c2csc(NC(=O)CSc3nc4ccccc4c(=O)n3CCCN(C)C)n2)cc1,36*,0,4,-36,.,-7
CC(C)c1cc(C(C)C)n2nc(N)nc2n1,-11,0,-7,-11,.,89*
CC(=O)OC(C)(C)/C=C/C(=O)[C@](C)(O)C1[C@H](O)C[C@@]2(C)C3CC=C4C(C=C(O[C@@H]5O[C@H](CO)[C@@H](O)[C@H](O)[C@H]5O)C(=O)C4(C)C)[C@]3(C)C(=O)C[C@]12C (some centres undefined),4,2,-10,102*,.,-8
C[C@@H]1CN([C@H](C)CO)C(=O)c2cc(-c3ccccc3F)cnc2O[C@@H]1CN(C)Cc1ccccc1F,0,0,2,-17,10,-4
Cc1ccccc1-c1ccc2c(c1)O[C@H](CN(C)C(=O)Nc1ccc(C(F)(F)F)cc1)[C@H](C)CN([C@H](C)CO)S2(=O)=O,0,0,15,83*,17,-19
CC1Cc2ccccc2N1C(=O)c1ccc(N2CCCCC2)c([N+](=O)[O-])c1 (centres undefined),?,0,-11,25,8,-7
C[C@@H]1CN([C@H](C)CO)C(=O)Cc2cc(NC(=O)Cn3cnnn3)ccc2O[C@H]1CN(C)C(=O)Nc1ccc(F)cc1,.,0,-6,5,3,9
CC1(C)C[C@H](O)[C@]2(CO)[C@H](O)C[C@]3(C)C(=CCC4[C@@]5(C)CC[C@H](O)C(C)(C)C5CC[C@]43C)[C@@H]2C1 (some centres undefined),46*,0,18,14,9,13
Cc1cccc(NC(=O)/C=C/c2ccc([N+](=O)[O-])s2)c1,6,81*,68*,73*,.,10
CN1C(=O)c2cc(NC(=O)C3CCOCC3)ccc2OC[C@H]2O[C@@H](CC(=O)NCc3ccc4c(c3)OCO4)CC[C@@H]21,-1,0,-1,-16,.,12
COc1cc(/C=N/NC(=O)CNC(=O)c2cccs2)ccc1O,0,1,3,15,-4,46*
Cc1ccccc1S(=O)(=O)N(C)C[C@H]1OCc2ccccc2-c2ccccc2C(=O)N([C@@H](C)CO)C[C@@H]1C,.,0,.,.,.,-28
COc1ccc(-c2cccc(-c3cc(=O)oc4cc(OC)cc(OC)c34)c2)cc1,-49,2,53*,58,-21,-14
C=CCn1c(SCC(C)=O)nc2scc(-c3ccco3)c2c1=O,-1,0,8,7,.,-3
COc1ccc(NC(=O)Nc2ccc3c(c2)CC(=O)N([C@@H](C)CO)C[C@@H](C)[C@@H](CN(C)Cc2ccc(Oc4ccccc4)cc2)O3)cc1,.,0,24,98*,8,-16
N#Cc1ccccc1Cn1c(=O)n(CCCC(=O)NCc2ccc3c(c2)OCO3)c(=O)c2ccccc21,.,.,.,.,.,7
COc1ccc(CN2C(=O)C(C)Nc3ncnc(N4CCN(c5ccccc5)CC4)c32)cc1 (centres undefined),-34,0,-4,-9,-9,6
C[C@H]1CN([C@@H](C)CO)S(=O)(=O)c2ccc(C3=CCCC3)cc2O[C@H]1CN(C)C(=O)c1cnccn1,-2,-1,3,-7,-12,8
CC1=CC(C)(C)N(S(=O)(=O)c2ccc(C)cc2)c2cc(C)ccc21,.,.,.,.,-40,.
CCOc1nc(-c2ccccc2)c2cc(Br)ccc2n1,0,0,23,5,.,47*
Cn1c(=O)c2[nH]c(-c3ccc(S(=O)(=O)O)cc3)nc2n(C)c1=O,8,23*,-5,14,2,5
COc1ccc(CN(C)C[C@H]2OCCCC[C@H](C)Oc3ccc(NC(=O)Nc4ccccc4)cc3C(=O)N([C@H](C)CO)C[C@H]2C)cc1,.,0,65*,7,19,-31
SMILES,AF4-AF9 inh,Xi reactivation,EWS-Fli inh,PAX8 reporter,PGC1a acetyl inh,GSIS activator
CCNC(=O)C[C@H]1CC[C@H]2[C@@H](COc3ccc(NC(=O)Nc4ccccc4F)cc3C(=O)N2C)O1,-1,0,3,-8,-2,1
N#CNC(=Nc1ccccc1)SCc1ccc(C(=O)O)cc1,-1,0,-1,3,-7,-6
COc1ccc(S(=O)(=O)Nc2ccccc2C)cc1C(=O)N1CCOCC1,-2,0,3,3,102*,-12
Cc1ccc(C(=O)N/N=C/c2ccc(-c3cccc(C(F)(F)F)c3)o2)cn1,2,0,50*,25,5,.
Cc1ccc(NC(=O)c2cc(N3C(=O)C=CC3=O)ccc2Cl)cc1C,.,1,.,2,-16,50*
Cc1ccc(C(=O)Nc2nc(-c3ccccn3)cs2)o1,-3,0,9,-9,.,-16
Cc1ccc(C)c(NS(=O)(=O)c2ccc(-c3cnc(C4CC4)o3)cc2)c1,5,0,.,85*,.,-3
O=C(C[C@H]1C=C[C@@H](NC(=O)c2ccc3c(c2)OCO3)[C@@H](CO)O1)NCc1ccc(Cl)cc1,-2,-1,0,.,-3,-6
COc1cccc(C#Cc2ccc([C@@H]3[C@H](C#N)N(C(=O)c4ccccn4)[C@H]3CO)cc2)c1,1,0,-26,98*,-18,-4
Cc1[nH]c2ccccc2c1/C=N/Nc1ccccn1,26*,-1,11,-7,.,2
O=C(c1c[nH]c2ccccc12)C(Cl)c1ccccc1 (centres undefined),-1,0,28,81*,.,2
CCCCCCn1c(O)c(/C=C2\C=NN=C2c2ccccc2)sc1=S,.,0,.,9,.,164*
CN1C[C@H]2[C@@H](c3ccccc31)[C@H](CO)N2C(=O)CN1CCOCC1,-1,0,1,10,9,5
COc1ccc(CNC(=O)COC(=O)c2cncc(Br)c2)cc1,-1,0,-2,-16,6,12
COc1cccc(-c2ccc3c(c2)[C@H]2[C@H](CCN2C(=O)NC2CCCCC2)[C@@H](CO)N3C)c1,?,0,-12,96*,13,-33
C#CCOCCOCCOCCNc1nc(N2CCN(C(=O)Cn3cc(CCCN=C(N)N)nn3)CC2)nc(N2CCN(C(=O)[C@H](CCCCN)n3cc(CCCC)nn3)CC2)n1,15,0,-7,-6,-7,16
O=C(Nc1cccc(F)c1)N[C@H]1CC[C@@H](CCNS(=O)(=O)c2cccc(Cl)c2)O[C@@H]1CO,3,0,27,-22,-2,-16
COc1cc(C=C2C(=O)C=CC2=O)ccc1O,-12,2,46,106*,.,52*
